Laboratory results reported in ChEMBL document CHEMBL5036358, “The Flavonoid Baicalein Negatively Regulates Progesterone Target Genes in the Uterus in Vivo” (J Nat Prod, 2022).
The source made the active and inactive calls. The calls are words filed in the database; no cut-off is given here.

What was measured:
Progesterone receptor = biological target: T1, Progesterone receptor (Homo sapiens, UniProt P06401); assay: Competitive inhibition of progesterone receptor (unknown origin) by fluorescence polarization based competition assay
T1 sequence (P06401 whole entry): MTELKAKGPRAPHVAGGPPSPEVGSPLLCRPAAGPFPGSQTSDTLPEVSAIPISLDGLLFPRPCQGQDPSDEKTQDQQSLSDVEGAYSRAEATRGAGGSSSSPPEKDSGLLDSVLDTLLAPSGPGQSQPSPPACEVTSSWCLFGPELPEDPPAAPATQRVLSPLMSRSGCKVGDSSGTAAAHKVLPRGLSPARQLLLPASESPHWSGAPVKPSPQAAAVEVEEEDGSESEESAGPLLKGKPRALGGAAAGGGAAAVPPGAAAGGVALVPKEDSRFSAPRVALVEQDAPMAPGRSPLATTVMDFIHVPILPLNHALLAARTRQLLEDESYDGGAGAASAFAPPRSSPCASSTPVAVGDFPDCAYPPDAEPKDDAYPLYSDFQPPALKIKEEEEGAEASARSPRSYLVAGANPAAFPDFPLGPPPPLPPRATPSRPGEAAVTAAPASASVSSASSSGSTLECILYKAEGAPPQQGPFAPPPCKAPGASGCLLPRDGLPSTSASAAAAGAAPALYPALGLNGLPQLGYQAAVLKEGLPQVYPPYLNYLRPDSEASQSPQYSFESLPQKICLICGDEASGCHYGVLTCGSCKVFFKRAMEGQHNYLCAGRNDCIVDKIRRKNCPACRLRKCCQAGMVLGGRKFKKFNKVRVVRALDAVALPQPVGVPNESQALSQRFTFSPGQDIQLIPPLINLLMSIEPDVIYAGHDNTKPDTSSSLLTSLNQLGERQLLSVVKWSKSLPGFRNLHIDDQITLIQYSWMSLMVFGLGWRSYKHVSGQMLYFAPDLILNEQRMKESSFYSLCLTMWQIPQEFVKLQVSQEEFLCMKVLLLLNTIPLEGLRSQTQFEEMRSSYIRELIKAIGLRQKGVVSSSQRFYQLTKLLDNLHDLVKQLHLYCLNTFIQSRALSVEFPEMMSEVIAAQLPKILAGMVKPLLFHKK

[1] = Antiproliferative activity against CD-1 mouse uterine epithelial cell at 25 mg/kg, ip for 7 days by immunohistochemistry method; assay type: functional; settings: time 7 day
Summary of the method: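 Ovariectomized CD-1 mice (n=5/group) received ip 10% DMSO vehicle, 1 mg/kg P4, 25 mg/kg compound, or P4 plus compound daily for 7 days. Formalin-fixed, paraffin 5 μm uterine sections underwent citrate antigen retrieval (100 °C, 30 min), then PCNA IHC (1:200, overnight 4 °C), ABC/DAB and hematoxylin counterstain. Read-out was the percentage of PCNA-positive luminal epithelial cells.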

[2] = Toxicity in P4 induced CD-1 mouse assessed as effect on uterus weight at 25 mg/kg,ip for 7 days (Rvb= 0.033g); assay type: organism-based; settings: in vivo, 168 h, time 7 day
[3] = Toxicity in CD-1 mouse assessed as effect on glucose level at 25 mg/kg, ip for 7 days (Rvb=231.6 mg/dL); assay type: organism-based; settings: in vivo, 168 h, time 7 day
[4] = Toxicity in CD-1 mouse assessed as effect on body weight at 25 mg/kg, ip for 7 days (Rvb= 30g); assay type: organism-based; settings: in vivo, 168 h, time 7 day
Mus musculus [5] = assay: Effect on P4 induced GR expression in CD-1 mouse uterine stroma at 25 mg/kg, ip for 7 days by immunohistochemical analysis; assay type: functional, organism-based; settings: time 7.0 day
Summary of the method: (§1)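 Ovariectomized CD-1 mice (n=5/group) were dosed ip for 7 days with 10% DMSO, 1 mg/kg P4, 25 mg/kg compound, 1 mg/kg P4 plus 25 mg/kg compound, or 1 mg/kg P4 plus 10 mg/kg RU486. Uterine sections (5 μm) were processed with citrate retrieval and overnight 4 °C primary antibodies: GR 1:100; PR, HAND2 and ZBTB16 1:200. Staining used biotinylated secondary, ABC and DAB, and was assessed qualitatively.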

[6] = Toxicity in P4 induced CD-1 mouse assessed as effect on body weight at 25 mg/kg, ip for 7 days (Rvb= 30g); assay type: organism-based; settings: in vivo, 168 h, time 7 day
[7] = Toxicity in CD-1 mouse assessed as effect on liver weight at 25 mg/kg, ip for 7 days (Rvb= 1.3 g); assay type: organism-based; settings: in vivo, 168 h, time 7 day
Mus musculus [8] = assay: Effect on P4 induced GR expression in CD-1 mouse uterine luminal epithelium at 25 mg/kg, ip for 7 days by immunohistochemical analysis; assay type: functional, organism-based; settings: Uterine lumen, time 7.0 day; summary of the method: as §1
Mus musculus [9] = assay: Effect on GR expression in CD-1 mouse uterine stroma at 25 mg/kg, ip for 7 days by immunohistochemical analysis; assay type: functional, organism-based; settings: time 7.0 day; summary of the method: as §1
Mus musculus [10] = assay: Effect on P4 induced PR protein level in CD-1 mouse uterus at 25 mg/kg, ip for 7 days by immunohistochemical staining method; assay type: functional, organism-based; settings: time 7.0 day; summary of the method: as §1
Glucocorticoid receptor = biological target: T2, Glucocorticoid receptor (Homo sapiens, UniProt P04150); assay: Competitive inhibition of glucocorticoid receptor (unknown origin) by fluorescence polarization based competition assay
T2 sequence (P04150 whole entry): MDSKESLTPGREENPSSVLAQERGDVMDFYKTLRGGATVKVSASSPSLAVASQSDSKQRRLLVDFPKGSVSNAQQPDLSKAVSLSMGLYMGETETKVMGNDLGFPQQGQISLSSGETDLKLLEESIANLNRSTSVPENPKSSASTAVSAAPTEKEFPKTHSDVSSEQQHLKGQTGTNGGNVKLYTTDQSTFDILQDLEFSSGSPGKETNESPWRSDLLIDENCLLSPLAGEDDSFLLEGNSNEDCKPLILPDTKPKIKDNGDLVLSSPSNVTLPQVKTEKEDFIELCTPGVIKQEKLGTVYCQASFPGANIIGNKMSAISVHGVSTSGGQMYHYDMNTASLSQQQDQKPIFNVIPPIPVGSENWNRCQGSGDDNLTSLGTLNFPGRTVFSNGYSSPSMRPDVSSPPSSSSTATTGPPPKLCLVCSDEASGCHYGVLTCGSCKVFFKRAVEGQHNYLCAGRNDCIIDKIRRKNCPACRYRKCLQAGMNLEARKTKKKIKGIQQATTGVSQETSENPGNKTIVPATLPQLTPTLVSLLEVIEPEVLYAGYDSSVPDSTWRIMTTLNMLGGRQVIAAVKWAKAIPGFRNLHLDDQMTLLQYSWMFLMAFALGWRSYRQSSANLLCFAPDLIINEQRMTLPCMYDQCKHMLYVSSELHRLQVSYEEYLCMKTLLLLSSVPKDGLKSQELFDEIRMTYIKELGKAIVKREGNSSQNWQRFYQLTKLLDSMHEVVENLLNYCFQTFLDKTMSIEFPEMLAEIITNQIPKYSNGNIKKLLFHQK

Mus musculus [11] = assay: Upregulation of HAND2 expression in CD-1 mouse uterus at 25 mg/kg, ip for 7 days by immunohistochemical staining method; settings: time 7.0 day
Mus musculus [12] = assay: Upregulation of P4 induced HAND2 expression in CD-1 mouse uterus at 25 mg/kg, ip for 7 days by immunohistochemical staining method; assay type: functional, organism-based; settings: time 7.0 day, in the assay text read “Downregulation” for “Upregulation”; summary of the method: as §1
Mus musculus [13] = assay: Inhibition of ZBTB16 expression in CD-1 mouse uterus at 25 mg/kg, ip for 7 days by Immunohistochemical staining method; assay type: functional, organism-based; settings: time 7.0 day; summary of the method: as §1
[14] = Toxicity in P4 induced CD-1 mouse assessed as effect on MG weight at 25 mg/kg, ip for 7 days (Rvb= 0.22g); assay type: organism-based; settings: in vivo, 168 h, time 7 day
[15] = Toxicity in CD-1 mouse assessed as effect on uterus weight at 25 mg/kg,ip for 7 days (Rvb= 0.033g); assay type: organism-based; settings: in vivo, 168 h, time 7 day
[16] = Toxicity in P4 induced CD-1 mouse assessed as effect on liver weight at 25 mg/kg, ip for 7 days (Rvb= 1.3 g); assay type: organism-based; settings: in vivo, 168 h, time 7 day
[17] = Toxicity in P4 induced CD-1 mouse assessed as effect on glucose level at 25 mg/kg, ip for 7 days (Rvb=231.6 mg/dL); assay type: organism-based; settings: in vivo, 168 h, time 7 day
Mus musculus [18] = assay: Effect on GR expression in CD-1 mouse uterine luminal epithelium at 25 mg/kg, ip for 7 days by immunohistochemical analysis; assay type: functional, organism-based; settings: Uterine lumen, time 7.0 day; summary of the method: as §1
Mus musculus [19] = assay: Effect on PR protein level in CD-1 mouse uterus at 25 mg/kg, ip for 7 days by immunohistochemical staining method; assay type: functional, organism-based; settings: time 7.0 day; summary of the method: as §1
Mus musculus [20] = assay: Inhibition of PR induced ZBTB16 expression in CD-1 mouse uterus at 25 mg/kg,ip for 7 days by Immunohistochemical staining method; assay type: functional, organism-based; settings: time 7.0 day; summary of the method: as §1
[21] = Toxicity in CD-1 mouse assessed as effect on MG weight at 25 mg/kg, ip for 7 days (Rvb= 0.22g); assay type: organism-based; settings: in vivo, 168 h, time 7 day
[22] = Toxicity in P4 induced CD-1 mouse assessed as effect on liver weight at 10 mg/kg, ip for 7 days (Rvb= 1.3 g); assay type: organism-based; settings: in vivo, 168 h, time 7 day
[23] = Toxicity in P4 induced CD-1 mouse assessed as effect on body weight at 10 mg/kg, ip for 7 days (Rvb= 30g); assay type: organism-based; settings: in vivo, 168 h, time 7 day
Mus musculus [24] = assay: Upregulation of P4 induced HAND2 expression in CD-1 mouse uterus at 10 mg/kg, ip for 7 days by immunohistochemical staining method; assay type: functional, organism-based; settings: time 7.0 day
Mus musculus [25] = assay: Effect on P4 induced GR expression in CD-1 mouse uterine luminal epithelium at 10 mg/kg, ip for 7 days by immunohistochemical analysis; assay type: functional, organism-based; settings: Uterine lumen, time 7.0 day; summary of the method: as §1
[26] = Toxicity in P4 induced CD-1 mouse assessed as effect on uterus weight at 10 mg/kg,ip for 7 days (Rvb= 0.033g); assay type: organism-based; settings: in vivo, 168 h, time 7 day
[27] = Toxicity in P4 induced CD-1 mouse assessed as effect on MG weight at 10 mg/kg, ip for 7 days (Rvb= 0.22g); assay type: organism-based; settings: in vivo, 168 h, time 7 day
[28] = Toxicity in P4 induced CD-1 mouse assessed as effect on glucose level at 10 mg/kg, ip for 7 days (Rvb=231.6 mg/dL); assay type: organism-based; settings: in vivo, 168 h, time 7 day
Mus musculus [29] = assay: Effect on P4 induced PR protein level in CD-1 mouse uterus at 10 mg/kg, ip for 7 days by immunohistochemical staining method; assay type: functional, organism-based; settings: time 7.0 day
Mus musculus [30] = assay: Effect on P4 induced GR expression in CD-1 mouse uterine stroma at 10 mg/kg, ip for 7 days by immunohistochemical analysis; assay type: functional, organism-based; settings: time 7.0 day; summary of the method: as §1
Mus musculus [31] = assay: Inhibition of ZBTB16 expression in CD-1 mouse uterus at 1 mg/kg, ip for 7 days by Immunohistochemical staining method; assay type: functional, organism-based; settings: time 7.0 day
Summary of the method: (§2)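 Ovariectomized CD-1 mice, 5 per group, dosed IP daily for 7 days: 10% DMSO vehicle, progesterone 1 mg/kg, baicalein 25 mg/kg, P4 1 mg/kg + baicalein 25 mg/kg, or P4 1 mg/kg + RU486 10 mg/kg. One uterine horn formalin-fixed, paraffin-embedded, cut at 5 μm. IHC: citrate antigen retrieval at 100 °C, primary antibody overnight at 4 °C, ABC/DAB, hematoxylin counterstain. For PCNA, the percentage of proliferating luminal epithelial cells was counted.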

Mus musculus [32] = assay: Effect on PR protein level in CD-1 mouse uterus at 1 mg/kg, ip for 7 days by immunohistochemical; assay type: functional, organism-based; settings: time 7.0 day; summary of the method: as §2
Mus musculus [33] = assay: Effect on GR expression in CD-1 mouse uterine stromal at 1 mg/kg, ip for 7 days by immunohistochemical staining analysis; assay type: functional, organism-based; settings: Stroma, time 7.0 day; summary of the method: as §2
[34] = Antiproliferative activity against CD-1 mouse uterine epithelial cell at 1 mg/kg, ip for 7 days by immunohistochemistry method; assay type: functional; settings: time 7 day; summary of the method: as §2

O=c1cc(-c2ccccc2)oc2cc(O)c(O)c(O)c12 [BAICALEIN]
IC50 (Progesterone receptor): 15 µM | Activity [1]: 47% | Activity [2]: 0.024 g | Activity [3]: 196.2 mg/dL | Activity [4]: 30 g | Activity (Mus musculus [5]): Active | Activity [6]: 30 g | Activity [7]: 1.4 g | Activity (Mus musculus [8]): Active | Activity (Mus musculus [9]): inactive | Activity (Mus musculus [10]): inactive | IC50 (Glucocorticoid receptor): 19 µM | Activity (Mus musculus [11]): inactive | Activity (Mus musculus [12]): Active | inhibition (Mus musculus [13]): inactive | Activity [14]: 0.23 g | Activity [15]: 0.026 g | Activity [16]: 1.2 g | Activity [17]: 179.8 mg/dL | Activity (Mus musculus [18]): inactive | Activity (Mus musculus [19]): inactive | inhibition (Mus musculus [20]): Active | Activity [21]: 0.26 g

CC#C[C@]1(O)CC[C@H]2[C@@H]3CCC4=CC(=O)CCC4=C3[C@@H](c3ccc(N(C)C)cc3)C[C@@]21C [MIFEPRISTONE]
Activity [22]: 1.2 g | Activity [23]: 29 g | Activity (Mus musculus [24]): inactive | Activity (Mus musculus [25]): Active | Activity [26]: 0.021 g | Activity [27]: 0.17 g | Activity [28]: 198.2 mg/dL | Activity (Mus musculus [29]): inactive | Activity (Mus musculus [30]): Active

CC(=O)[C@H]1CC[C@H]2[C@@H]3CCC4=CC(=O)CC[C@]4(C)[C@H]3CC[C@]12C [PROGESTERONE]
Activity [3]: 209.4 mg/dL | Activity [4]: 30 g | inhibition (Mus musculus [31]): inactive | Activity [7]: 1.4 g | Activity [15]: 0.021 g | Activity (Mus musculus [32]): inactive | Activity (Mus musculus [33]): Active | Activity [21]: 0.24 g | Activity [34]: 7%
